Results from different studies.
Protocols differ between the studies behind these lines.
Cell line: MCF-10A
Observed: cell growth or viability

Structure (SMILES) | test | conditions | IC50
CN(C)C(=S)[N-]N=C(c1ccccn1)c1ccccn1.[O]=[V+]=[O] | MTT | 48 h | 19.2 µM
CCOC(=O)c1c(C)nc2ccc(-c3ccc(F)c(F)c3)cc2c1O | MTT | 48 h | > 100 µM
Cc1ccc(S(=O)(=O)n2cc(/C=N/NC(=O)c3ccc(C)c(F)c3)c3ccccc32)cc1 | MTT | 48 h | > 50 µM
CCOC(=O)c1c(C)nc2ccc(-c3ccc(F)cc3)cc2c1O | MTT | 48 h | > 100 µM
CC(=O)O[C@H]1C(=O)[C@@]2(C)[C@H]([C@H](OC(=O)c3ccccc3)[C@]3(O)C[C@H](OC(=O)[C@H](O)[C@@H](NC(=O)c4ccccc4)c4ccccc4)C(C)=C1C3(C)C)[C@]1(OC(C)=O)CO[C@@H]1C[C@@H]2O | MTT | 48 h | > 100 µM
Cc1ccc(S(=O)(=O)n2cc(/C=N/NC(=O)c3cccc4ccccc34)c3ccccc32)cc1 | MTT | 48 h | > 50 µM
CC(C)Cc1ccc([C@H](C)C(=O)O)cc1 | SRB | 72 h | 435 µM
CO[C@H]1[C@H](O[C@H]([C@H]2O[C@@H](n3ccc(=O)[nH]c3=O)[C@H](O)[C@@H]2O)[C@H](NCCCNC(=O)[C@@H](NC(=O)[C@@H](NC(=O)N[C@H](C(=O)O)C(C)C)[C@@H]2CCN=C(N)N2)[C@@H](OC(=O)CCCCCCCCCCCCN(O)C(=N)N)C(C)C)C(=O)O)O[C@H](CN)[C@H]1O | WST-1 | – | > 35 µM
COc1ccc(C(=O)N/N=C/c2cn(S(=O)(=O)c3ccc(C)cc3)c3ccccc23)cc1 | MTT | 48 h | > 50 µM
CCOC(=O)c1c(C)nc2ccc(-c3ccc(OCc4ccccc4)c(F)c3)cc2c1O | MTT | 48 h | > 100 µM
CO[C@H]1[C@H](O[C@H]([C@H]2O[C@@H](n3ccc(=O)[nH]c3=O)[C@H](O)[C@@H]2O)[C@H](NCCCNC(=O)[C@@H](NC(=O)[C@@H](NC(=O)N[C@H](C(=O)O)C(C)C)[C@@H]2CCN=C(N)N2)[C@@H](O)C(C)C)C(=O)O)O[C@H](CN)[C@H]1O | WST-1 | – | > 35 µM
